# TRPC6 activator = mouse TRPC6 channel activators, primary screen, cell-based, HEK293, membrane potential dye. Short transient receptor potential channel 6 (Mus musculus), Q61143. HEK293-TRPC6 membrane potential dye fluorescence; hits give high values. B-score at 10 µM. 310,000 compounds, 0.13% hits. AID 2550, 2010;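 active = B-score of the integrated fluorescence ratio above library mean plus 3 SD, and starting fluorescence ratio within library mean plus 5 SD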;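 note: higher score means more depolarization so channel activation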
# Target sequence (Q61143 whole entry, looked up): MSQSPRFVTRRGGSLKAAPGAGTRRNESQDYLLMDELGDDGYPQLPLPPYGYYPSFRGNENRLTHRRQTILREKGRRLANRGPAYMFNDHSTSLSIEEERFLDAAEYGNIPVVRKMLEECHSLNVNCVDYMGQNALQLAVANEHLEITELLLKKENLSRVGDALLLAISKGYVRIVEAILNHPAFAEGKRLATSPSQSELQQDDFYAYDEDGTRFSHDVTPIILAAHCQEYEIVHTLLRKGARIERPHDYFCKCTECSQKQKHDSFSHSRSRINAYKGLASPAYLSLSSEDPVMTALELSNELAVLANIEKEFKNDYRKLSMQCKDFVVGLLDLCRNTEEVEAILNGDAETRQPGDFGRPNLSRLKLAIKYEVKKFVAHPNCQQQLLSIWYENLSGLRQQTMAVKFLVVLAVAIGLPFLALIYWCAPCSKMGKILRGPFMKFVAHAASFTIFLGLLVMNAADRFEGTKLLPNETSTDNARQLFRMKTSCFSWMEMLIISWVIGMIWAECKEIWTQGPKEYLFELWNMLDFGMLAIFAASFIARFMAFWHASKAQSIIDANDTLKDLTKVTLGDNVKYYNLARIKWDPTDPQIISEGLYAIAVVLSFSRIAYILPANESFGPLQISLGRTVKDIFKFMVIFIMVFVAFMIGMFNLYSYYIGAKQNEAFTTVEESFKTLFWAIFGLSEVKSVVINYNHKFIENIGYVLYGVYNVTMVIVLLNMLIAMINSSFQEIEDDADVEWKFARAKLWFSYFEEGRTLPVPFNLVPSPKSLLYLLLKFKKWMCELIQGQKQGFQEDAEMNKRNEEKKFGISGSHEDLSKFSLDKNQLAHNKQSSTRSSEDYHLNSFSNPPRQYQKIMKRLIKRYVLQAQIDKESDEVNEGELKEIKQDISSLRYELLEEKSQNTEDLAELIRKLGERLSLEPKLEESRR
# TRPC4 agonist = activators of mouse TRPC4 channel, primary screen, Fluo4 calcium, HEK293 TRPC4beta/mu-opioid cells; Short transient receptor potential channel 4 (Mus musculus), Q9QUQ5; Fluo4 calcium fluorescence; hits give high values; B-score at 10 µM; 310,000 compounds, 0.49% hits;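 active = B-score above 5 SD of library B-scores, and initial fluorescence ratio not above library mean plus 5 SD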;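 note: positive B-score marks a calcium rise read as TRPC4 activation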
#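 Technique: kinetic Fluo4 calcium fluorescence; Test system: TRPC4beta and mu-opioid receptor HEK293 stable cells; Measure: B-scored integrated calcium fluorescence ratio; Benchmarks: low control buffer alone, high control maximal DAMGO; Schedule: 45 min room-temperature Fluo4 loading, 110 s read.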
# TRPC4 inh = inhibitors of mouse TRPC4 channel, primary screen, Fluo4 calcium, HEK293 TRPC4beta/mu-opioid cells | DAMGO-evoked Fluo4 calcium flux; hits give low values | B-score at 10 µM | 300,000 compounds, 0.39% hits;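 active = B-score over 3 SD under the library average, no early fluorescence shift, positive overall ratio signal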
#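 Material: HEK293 cells with stable TRPC4beta plus mu-opioid receptor expression / Probe or stimulus: DAMGO in two steps, submaximal then maximal / Compound: single concentration per test compound / Technique: kinetic Fluo4 fluorescence imaging of calcium influx / Read-out: per-well B score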
# TRPC4 PAM = positive allosteric modulators of TRPC4, primary screen, cell-based, mouse TRPC4beta, HEK293 mu-opioid, Fluo-4 calcium. Short transient receptor potential channel 4 (Mus musculus), Q9QUQ5. DAMGO EC20, Fluo-4 Ca2+ flux; hits give high values. B-score at 10 µM. 310,000 compounds, 0.42% hits;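 active = B-score of calcium response area above 5 SD of library B-scores, with initial fluorescence ratio within 5 SD of library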;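 note: B-score of integrated fluorescence ratio over time as area under calcium response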
# TRPC6 inhibitor = mouse TRPC6 channel inhibitors, primary screen, cell-based, HEK293, membrane potential dye; Short transient receptor potential channel 6 (Mus musculus), Q61143; ACh-evoked depolarization; hits give low values; B-score at 10 µM; 310,000 compounds, 1.1% hits; AID 2553, 2010;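 active = B-score under library mean minus 3 SD, initial fluorescence not abnormally high, positive integrated signal ratio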;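 note: B-score derived from integrated fluorescence ratio over the kinetic read; more negative B-score means stronger inhibition of depolarization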
# TRPC4 spec 2 = mouse TRPC4 off-target activity of TRPC6 inhibitors, second screen. 920 compounds, 42% hits. AID 2776. shares compounds with TRPC6 inhibitor. HEK293 TRPC4/MOR, membrane potential dye fluorescence; channel activated by saturating DAMGO dose. inhibition, % at 10 µM;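 active = compounds whose fluorescence signal differed from control wells by over 3 SD, either direction, in both duplicate plates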
# TRPC4 spec = mouse TRPC4 modulation by TRPC6 hits, confirmation, selectivity assay for TRPC6 inhibitor project, cell-based, HEK293 TRPC4/mu-opioid, membrane potential dye. shares compounds with TRPC6 inhibitor. activity change, negative = inhibition, % at 10 µM. AID 2777, 2010. 920 compounds, 61% hits. membrane potential fluorescence;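 active = rise or fall in signal beyond 3 SD of buffer-only wells in both replicate plates, either sign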;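 note: integrated kinetic ratio of fluorescence range over baseline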
# HEK293 MPD ctr 2-1 = nonspecific membrane potential effects, parental HEK293, confirmation, counter-screen for TRPC6 inhibitor project, cell-based, second counter screen | shares compounds with TRPC6 inhibitor | parental HEK293 membrane potential dye fluorescence; maximal acetylcholine challenge after compound addition | signal change vs control, % at 10 µM | 920 compounds, 31% hits | AID 2779, 2010;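 active = membrane potential signal moving either way by over 3 SD of the maximum-effect control, in both duplicate plates, meaning non-specific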
# HEK293 MPD ctr-1 = membrane potential modulation in parental HEK293, confirmation, counter-screen for TRPC6 inhibitor project, cell-based. 920 compounds, 60% hits. parental HEK293 membrane potential dye fluorescence. AID 2780, 2010. membrane potential signal change, % at 10 µM. shares compounds with TRPC6 inhibitor;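 active = membrane potential signal shifting up or down by more than 3 SD of buffer-only wells, on both duplicate plates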
# HEK293 MPD ctr-2 = parental HEK293 membrane potential modulation, confirmation, counter-screen for TRPC6 modulator project, cell-based; shares compounds with TRPC6 inhibitor; membrane potential dye fluorescence; membrane potential signal change, % at 10 µM; 2,400 compounds, 51% hits; AID 488924, 2010;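 active = membrane potential signal moves up or down beyond 5 SD from buffer-only wells, on both duplicate plates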
# HEK293 MPD ctr 2-2 = second check of TRPC6 modulator effects in parental HEK293 cells; 2,400 compounds, 14% hits; membrane potential dye fluorescence; after compound, maximal acetylcholine stimulation; shares compounds with TRPC6 inhibitor; AID 488926; inhibition, % at 10 µM;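 active = membrane potential signal drops by more than 5 SD from the mean control signal, in both duplicate plates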;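 note: plate controls were acetylcholine ECmax control wells for no effect and buffer only wells for full effect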
# TRPC4/MOR mod = TRPC4 modulation by TRPC6 hit compounds, confirmation, selectivity assay for TRPC6 modulator project, cell-based, HEK293 TRPC4/mu-opioid, membrane potential dye, mouse; 2,400 compounds, 69% hits; percent change from control (negative = decrease, positive = increase), % at 10 µM; AID 488927, 2010; shares compounds with TRPC6 inhibitor; membrane potential fluorescence;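 active = membrane potential signal moved up or down beyond 5 SD of buffer control wells, in both duplicate plates, actives on both sides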;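 note: plate controls were assay buffer wells for no effect and DAMGO maximal-effect wells for full effect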
# TRPC4 ctr inh 2 = mouse TRPC4 off-target activity of TRPC6 modulators, second screen; shares compounds with TRPC6 inhibitor; HEK293 TRPC4/mu-opioid, membrane potential dye fluorescence; stimulated with maximal-effect DAMGO; inhibition, % at 10 µM; 2,400 compounds, 55% hits; AID 488928;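 active = drop in membrane potential signal beyond 5 SD of the control wells in both duplicate plates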;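 note: TRPC4 counter screen for TRPC6 hits run under conditions tuned for TRPC6 not TRPC4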
# TRPC6 inh conf = mouse TRPC6 channel inhibitors, confirmation, HEK293 cells, membrane potential dye, duplicate; inhibition, % at 10 µM; ACh-evoked depolarization; shares compounds with TRPC6 inhibitor; 3,300 compounds, 43% hits; AID 488960, 2010;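 active = fluorescence ratio falls more than 5 SD below the full-stimulation control mean, in both duplicate runs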;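 note: integrated fluorescence ratio of peak minus minimum over baseline after agonist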
# TRPC6 act conf = mouse TRPC6 channel activators, confirmation, HEK293 cells, membrane potential dye, duplicate | shares compounds with TRPC6 inhibitor | HEK293-TRPC6 membrane potential dye fluorescence, FDSS | activation, % at 10 µM | 2,800 compounds, 11% hits;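 active = ratio signal rise beyond 5 SD above unstimulated control wells' mean, seen in both duplicate runs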;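 note: plate controls were buffer EC0 wells for no effect and acetylcholine ECmax response for full effect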
# The depositor's hits bear a star; i = inactive; / = not tested or not shown. Hits are enriched below; roughly 2.3% of the tested compounds scored in any of these assays.
SMILES,TRPC6 activator,TRPC4 agonist,TRPC4 inh,TRPC4 PAM,TRPC6 inhibitor,HEK293 MPD ctr-2,HEK293 MPD ctr 2-2,TRPC4/MOR mod,TRPC4 ctr inh 2,TRPC6 inh conf,TRPC6 act conf,others
Cc1nc(N2CCCCC2)sc1C(=O)c1cccc([N+](=O)[O-])c1,i,i,i,i,-5.79*,i,i,i,i,i,i,
N=c1c(C(=O)NCC2CCCO2)cc2c(=O)n3ccccc3nc2n1Cc1cccnc1 (stereo not given),i,i,i,i,-7.46*,i,83.5%*,-100.5%*,33.0%*,49.5%*,i,
COc1ccc(CCn2c(=N)c(C(=O)N3CCN(C)CC3)cc3c(=O)n4ccccc4nc32)cc1,i,i,i,i,-7.18*,-274.5%*,83.5%*,-49.5%*,62.0%*,68.0%*,i,
O=S(=O)(c1ccc2ccccc2c1)N1CCN(C(=S)Nc2ccc(F)c(Cl)c2)CC1,i,i,i,i,i,/,/,/,/,/,/,
Cc1ccc2[nH]c3c(c2c1)CCN(C)C3,i,i,i,i,i,/,/,/,/,/,/,
Cc1cc(NC(=O)CCC(=O)N(C2CC2)C2(C(=O)NC3CCCC3)CCC(C)CC2)no1 (stereo not given),i,i,i,i,-5.12*,i,i,17.5%*,i,i,/,
CCOCCCNc1nc2nc3ccc(C)cn3c(=O)c2cc1C(=O)NCC1CCCO1 (stereo not given),i,i,i,i,-5.48*,149.0%*,61.0%*,23.5%*,i,i,/,
c1ccc(Cn2nnc3ccccc32)cc1,i,i,i,i,i,/,/,/,/,/,/,
O=C(Nc1ccc(Cl)cc1)N(C1=NCCC1)c1ccc(OC(F)F)cc1,i,i,i,i,i,/,/,/,/,/,/,
CN1CCN(C(=O)c2ccc(COc3cc(Cl)ccc3Cl)o2)CC1,i,i,i,i,-5.66*,127.0%*,i,22.0%*,i,i,/,
CCCn1c(C)cc(=O)c2cc(NC(=O)c3cnccn3)ccc21,i,i,i,i,-12.1*,-299.5%*,85.5%*,-60.0%*,59.5%*,65.5%*,i,
CCOC(=O)c1ccc(NC(=S)NCc2ccc(S(N)(=O)=O)cc2)cc1,i,i,i,i,-5.32*,i,i,i,i,48.0%*,/,
O=C(NC1CC1)c1c[nH]c2ccc(S(=O)(=O)Nc3cccc(C(F)(F)F)c3)cc2c1=O,i,i,i,i,-5.22*,i,i,i,i,i,/,
Cc1sc2cc3c(c(C(=O)c4ccccc4)[n+]2c1C)-c1cccc2cccc-3c12,i,i,-6*,i,-8.57*,/,/,/,/,i,i,TRPC4 spec 2=i;TRPC4 spec=-28.1%*;HEK293 MPD ctr 2-1=i;HEK293 MPD ctr-1=-501.5%*
N=c1c2c(-c3ccccc3)c(-c3ccccc3)n(Cc3ccco3)c2ncn1CCN1CCOCC1,i,i,i,i,-9.88*,/,/,/,/,i,i,TRPC4 spec 2=40.5%*;TRPC4 spec=3.4%*;HEK293 MPD ctr 2-1=207.5%*;HEK293 MPD ctr-1=8.2%*
N=c1c(C(=O)NCCc2ccccc2)cc2c(=O)n3ccccc3nc2n1Cc1ccco1,i,i,i,i,i,/,/,/,/,/,/,
CCOC(=O)N1CCN(C(=O)CSc2nc3ccccc3c(=O)n2-c2ccccc2)CC1,17*,i,i,i,i,117.5%*,i,29.5%*,i,/,172.5%*,
S=C(NCCN1CCOCC1)N1CCN(c2cccc(Cl)c2)CC1,i,i,i,i,i,/,/,/,/,/,/,
CC(=O)N1CCN(C(=O)c2ccc(NS(=O)(=O)c3ccc4[nH]c(=O)[nH]c4c3)cc2)CC1,i,i,i,i,i,/,/,/,/,/,/,
Cc1nc2c(C#N)c[nH]n2c(=O)c1CCO,i,i,i,i,i,/,/,/,/,/,/,
CCN(CC)S(=O)(=O)c1ccc(N2CCOCC2)c(NC(=O)C23CC4CC(CC(Cl)(C4)C2)C3)c1,i,i,i,i,-6.4*,164.5%*,i,i,i,38.5%*,/,
CC1=C(C(=O)NCc2ccccc2)C(c2ccccc2OCC(N)=O)NC(=O)N1 (stereo not given),i,i,i,i,i,/,/,/,/,/,/,
CN1CCN(c2nc3c(c(=O)n(C)c(=O)n3C)n2Cc2ccccc2)CC1,i,i,i,i,i,/,/,/,/,/,/,

# Screening results as filed in PubChem.
